Test results: paper PMC4174307 (Nature, 2014)

Key:
P2Y12R (WT) [1] = biological target: T1, P2Y12R (WT) (Homo sapiens, UniProt Q9H244, D294N); experiment: saturation radioligand binding, membranes
Procedure, shortened: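 Receptor construct carrying the D294N mutation, with BRIL fused into ICL3, expressed in Sf9 cells. Membranes were prepared by homogenization, a 1,000g spin, then a 20,000g 60 min pellet. Saturation binding used [3H]2MeSADP (3.5 Ci mmol−1, 0.4–46 nM), 5 μg membrane protein, in Tris-HCl with 10 mM MgCl2. Nonspecific binding was defined with 10 μM P2Y12R antagonist. Filtration was followed by scintillation counting. Kd from independent experiments in duplicate.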

P2Y12R (WT) [2] = biological target: T2, P2Y12R (WT) (Homo sapiens, UniProt Q9H244); experiment: [3H]2MeSADP displacement, membranes; format: binding
P2Y12R (WT) [3] = biological target: T1, P2Y12R (WT); experiment: [3H]2MeSADP displacement, membranes; format: binding
P2Y12R (WT) [4] = biological target: P2Y12R (WT) (Homo sapiens, UniProt Q9H244, N159A); experiment: saturation radioligand binding, membranes
Procedure, shortened: (§1)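 Human P2Y12R (wild type or single alanine mutants) in pcDNA3.0, transiently transfected into COS7 cells and harvested 48 h later. Membranes: 1,000g spin, then 20,000g pellet for 60 min, stored at −80 °C. [3H]2MeSADP (3.5 Ci mmol−1, 0.4–46 nM) was incubated with 5 μg membrane protein in Tris-HCl with 10 mM MgCl2. Nonspecific binding was defined with 10 μM P2Y12R antagonist. Bound ligand was separated by filtration, washed with cold buffer and counted by scintillation. Kd is mean ± s.e.m., 3–6 independent experiments in duplicate.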

P2Y12R (WT) [5] = biological target: P2Y12R (WT) (Homo sapiens, UniProt Q9H244, S156A); experiment: saturation radioligand binding, membranes
Procedure, shortened: as §1

P2Y12R (WT) [6] = biological target: T2, P2Y12R (WT); experiment: saturation radioligand binding, membranes
Procedure, shortened: as §1

T1 sequence (Q9H244 whole entry D294N, the tested form may be a part): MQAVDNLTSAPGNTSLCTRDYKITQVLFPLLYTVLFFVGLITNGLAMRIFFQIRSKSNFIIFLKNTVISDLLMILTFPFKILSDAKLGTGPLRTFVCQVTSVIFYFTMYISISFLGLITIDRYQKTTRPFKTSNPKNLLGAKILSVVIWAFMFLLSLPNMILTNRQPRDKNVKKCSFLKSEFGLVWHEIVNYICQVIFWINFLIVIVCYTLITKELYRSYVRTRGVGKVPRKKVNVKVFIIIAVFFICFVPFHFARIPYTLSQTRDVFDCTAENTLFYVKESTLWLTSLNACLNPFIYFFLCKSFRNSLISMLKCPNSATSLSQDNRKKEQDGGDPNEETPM
T2 sequence (Q9H244 whole entry): as the sequence (Q9H244 whole entry D294N, the tested form may be a part) above, with N294D counted along it
Sequence of P2Y12R (WT) (Homo sapiens, UniProt Q9H244, N159A) (Q9H244 whole entry N159A): as the sequence (Q9H244 whole entry D294N, the tested form may be a part) above, with N159A, N294D counted along it
Sequence of P2Y12R (WT) (Homo sapiens, UniProt Q9H244, S156A) (Q9H244 whole entry S156A): as the sequence (Q9H244 whole entry D294N, the tested form may be a part) above, with S156A, N294D counted along it

Kd (P2Y12R (WT) [1]) [nM] | Ki (P2Y12R (WT) [2]) [nM] | Ki (P2Y12R (WT) [3]) [nM] | Kd (P2Y12R (WT) [4]) [nM] | Kd (P2Y12R (WT) [5]) [nM] | Kd (P2Y12R (WT) [6]) [nM] | Compound
 | 31.5 ± 11.9 |  |  |  |  | CCOC(=O)c1cc(C#N)c(N2CCC(C(=O)NS(=O)(=O)Cc3ccccc3)CC2)nc1C [AZD1283, Ethyl 6-(4-((benzylsulphonyl)carbamoyl)piperidin-1-yl)-5-cyano-2-methylnicotinate]
 | 275 ± 58 | 72.8 ± 16.7 |  |  |  | Nc1c(S(=O)(=O)O)cc(Nc2ccc(Nc3ccccc3)c(S(=O)(=O)O)c2)c2c1C(=O)c1ccccc1C2=O [PSB-0739]

The next lines start with the compound.

Compound | Kd (P2Y12R (WT) [1]) [nM] | Ki (P2Y12R (WT) [2]) [nM] | Ki (P2Y12R (WT) [3]) [nM] | Kd (P2Y12R (WT) [4]) [nM] | Kd (P2Y12R (WT) [5]) [nM] | Kd (P2Y12R (WT) [6]) [nM]
CSc1nc(N)c2ncn([C@@H]3O[C@H](COP(=O)(O)OP(=O)(O)O)[C@@H](O)[C@H]3O)c2n1 [2MeSADP, 2-methylthio-adenosine 5′-diphosphate] | 33.6 ± 10.2 | 120 ± 7.3 | 80.8 ± 16.8 | 6.39 ± 0.94 | 5.66 ± 0.72 | 4.25 ± 0.87
CSc1nc(N)c2ncn([C@@H]3O[C@H](COP(=O)(O)OP(=O)(O)OP(=O)(O)O)[C@@H](O)[C@H]3O)c2n1 [2MeSATP] |  | 119 ± 19.8 | 82.4 ± 28.5 |  |  | 
Nc1ncnc2c1ncn2[C@@H]1O[C@H](COP(=O)(O)OP(=O)(O)O)[C@@H](O)[C@H]1O [ADP] |  | 332 ± 35 | 169 ± 81 |  |  | 
CCCSc1nc(N[C@@H]2C[C@H]2c2ccc(F)c(F)c2)c2nnn([C@@H]3C[C@H](OCCO)[C@@H](O)[C@H]3O)c2n1 [Ticagrelor] |  | 454 ± 110 | 424 ± 193 |  |  | 
